The record followed here is ChEMBL document CHEMBL4680326, “Hit-to-lead optimization on aryloxybenzamide derivative virtual screening hit against SIRT” (Bioorg Med Chem, 2021).

Experiment [1] concerns the target T1, NAD-dependent protein deacetylase sirtuin-1 (Homo sapiens) (UniProt Q96EB6).
T1 sequence (whole entry): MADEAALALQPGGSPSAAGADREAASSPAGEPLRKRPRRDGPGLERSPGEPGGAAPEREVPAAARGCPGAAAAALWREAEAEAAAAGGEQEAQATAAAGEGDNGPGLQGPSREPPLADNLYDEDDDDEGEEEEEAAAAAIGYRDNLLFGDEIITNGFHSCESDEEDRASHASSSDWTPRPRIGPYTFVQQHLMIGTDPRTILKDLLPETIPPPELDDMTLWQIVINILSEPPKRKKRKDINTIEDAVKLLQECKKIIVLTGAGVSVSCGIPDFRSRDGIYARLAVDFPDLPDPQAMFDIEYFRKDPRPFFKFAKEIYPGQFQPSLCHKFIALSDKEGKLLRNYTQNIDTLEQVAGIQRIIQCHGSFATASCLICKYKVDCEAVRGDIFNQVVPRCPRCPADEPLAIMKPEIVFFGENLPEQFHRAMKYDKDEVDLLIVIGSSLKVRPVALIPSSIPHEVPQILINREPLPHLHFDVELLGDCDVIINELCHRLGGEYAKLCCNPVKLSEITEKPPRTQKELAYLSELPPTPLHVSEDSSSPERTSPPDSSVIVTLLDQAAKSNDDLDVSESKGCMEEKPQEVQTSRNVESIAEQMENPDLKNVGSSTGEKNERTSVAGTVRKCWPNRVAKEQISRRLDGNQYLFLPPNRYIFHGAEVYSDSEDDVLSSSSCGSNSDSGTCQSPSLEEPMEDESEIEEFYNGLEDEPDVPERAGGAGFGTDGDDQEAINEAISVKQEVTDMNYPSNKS
Briefly: Inhibition of recombinant N-terminal tagged human SIRT1 expressed in Escherichia coli at 100 uM using Fluor De Lys SIRT1 as substrate preincubated for 30 mins followed by substrate addition and measured after 1 hr in presence of NAD+ by fluorescence assay relative to control. The note with it: time 90.0 min. The gist of the method: (§1)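 Human recombinant SIRT enzyme and compound (1% v/v final DMSO) in SIRT assay buffer were preincubated at 37 °C for 30 min. NAD⁺ and Fluor de Lys deacetylase substrate were then added. Fluorescence was read at excitation 360 nm, emission 460 nm. % inhibition was taken from inhibited wells relative to control wells.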

The subject of experiment [2] is MCF7. In words: Cytotoxicity against human MCF7 cells assessed as reduction in cell viability measured after 72 hrs by MTT assay. In kind it is functional, cell-based. Particulars: MCF7, 72 h. The gist of the method: (§2)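 MCF-7 cells were grown in DMEM with 10% FBS and 1% penicillin–streptomycin to 70% confluency. 180 µl of a 5 × 10⁴ cells/ml suspension was seeded per well and held 24 h at 37 °C in 5% CO₂. Cells were exposed to 1, 10, 25, 50, 100 or 200 µM, then treated with MTT (5 mg/ml) for 4 h and read at 540 nm. Untreated cells served as control. Done in triplicate; IC50 from linear regression of concentration vs % viable cells.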

Experiment [3] concerns MCF7. Briefly: Cytotoxicity against human MCF7 cells assessed as reduction in cell viability measured after 48 hrs by MTT assay. It is filed as functional, cell-based. The note with it: MCF7, 48 h. In short, it runs like this:
as §2
(Formazan colour is commonly taken as a measure of viable cells.)

The target in experiment [4] is T2, NAD-dependent protein deacetylase sirtuin-2 (Homo sapiens) (UniProt Q8IXJ6).
T2 sequence (whole entry): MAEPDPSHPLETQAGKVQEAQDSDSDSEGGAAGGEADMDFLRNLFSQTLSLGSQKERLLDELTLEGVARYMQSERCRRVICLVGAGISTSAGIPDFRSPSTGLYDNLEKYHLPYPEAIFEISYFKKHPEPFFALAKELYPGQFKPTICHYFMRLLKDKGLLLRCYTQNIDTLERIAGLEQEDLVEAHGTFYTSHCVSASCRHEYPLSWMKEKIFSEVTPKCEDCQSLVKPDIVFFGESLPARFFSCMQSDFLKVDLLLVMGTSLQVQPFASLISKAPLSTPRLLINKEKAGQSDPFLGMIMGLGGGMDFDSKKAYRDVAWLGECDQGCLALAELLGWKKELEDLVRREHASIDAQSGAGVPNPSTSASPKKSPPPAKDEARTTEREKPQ
Briefly: Inhibition of recombinant N-terminal tagged human SIRT2 expressed in Escherichia coli at 100 uM using Fluor De Lys SIRT2 as substrate preincubated for 30 mins followed by substrate addition and measured after 1 hr in presence of NAD+ by fluorescence assay relative to control. The note with it: time 90.0 min. The gist of the method:
as §1

Experiment [5] has as its target T2, NAD-dependent protein deacetylase sirtuin-2 (Homo sapiens). In words: Inhibition of recombinant N-terminal tagged human SIRT2 expressed in Escherichia coli at 300 uM using Fluor De Lys SIRT2 as substrate preincubated for 30 mins followed by substrate addition and measured after 1 hr in presence of NAD+ by fluorescence assay relative to control. The note with it: time 90.0 min. The gist of the method: as §1

The target in experiment [6] is T3, NAD-dependent protein deacetylase sirtuin-3, mitochondrial (Homo sapiens) (UniProt Q9NTG7).
T3 sequence (whole entry): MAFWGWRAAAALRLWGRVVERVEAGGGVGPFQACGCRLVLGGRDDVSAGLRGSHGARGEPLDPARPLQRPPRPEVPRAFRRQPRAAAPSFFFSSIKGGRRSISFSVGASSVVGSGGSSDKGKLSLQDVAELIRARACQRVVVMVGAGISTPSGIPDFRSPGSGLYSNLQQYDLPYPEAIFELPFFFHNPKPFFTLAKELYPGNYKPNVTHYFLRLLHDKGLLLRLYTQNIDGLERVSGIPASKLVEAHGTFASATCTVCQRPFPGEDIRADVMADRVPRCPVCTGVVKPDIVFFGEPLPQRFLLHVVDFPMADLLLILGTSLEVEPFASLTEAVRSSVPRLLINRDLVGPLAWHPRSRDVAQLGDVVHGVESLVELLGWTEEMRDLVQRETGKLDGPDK
Briefly: Inhibition of recombinant N-terminal tagged human SIRT3 (102 to 399 residues) expressed in Escherichia coli at 300 uM using Fluor De Lys SIRT2 as substrate preincubated for 30 mins followed by substrate addition and measured after 1 hr in presence of NAD+ by fluorescence assay relative to control. The note with it: time 90.0 min. The gist of the method: as §1

Experiment [7] concerns the target T1, NAD-dependent protein deacetylase sirtuin-1 (Homo sapiens). In words: Inhibition of recombinant N-terminal tagged human SIRT1 expressed in Escherichia coli at 300 uM using Fluor De Lys SIRT1 as substrate preincubated for 30 mins followed by substrate addition and measured after 1 hr in presence of NAD+ by fluorescence assay relative to control. Particulars: time 90.0 min. The gist of the method:
as §1

As a reminder, the inhibition is the relative decrease from the control value, in per cent. Usually IC50 stands for the concentration that inhibits the measured activity by half.

Consider `NC(=O)c1ccc(NC(=O)c2ccc(Oc3ccccc3)cc2)cc1`, for which, in experiment [1], the inhibition turned out to be 46%. The 50% inhibitory concentration (IC50) in experiment [2] came to 356 µM; in experiment [3] it was 524 µM.
For the molecule `O=C(Nc1ccc2ccccc2c1)c1cccc(Oc2ncccn2)c1`, the inhibition in experiment [1] was 36.1%; in experiment [4], 17.1%.
Take `CC(=O)c1ccc(NC(=O)c2cccc(Oc3ccccc3)c2)cc1`: the inhibition in experiment [4] is 11.1%.
Regarding `CC(C)N1CCN(C(=O)c2cccc(Oc3ccccc3)c2)CC1`, the inhibition in experiment [1] turned out to be 48.1%. Moreover, the IC50 in experiment [2] worked out at 321 µM; in experiment [3] it was 465 µM.
As to `Cc1ccc(C(=O)Nc2ccc(S(=O)(=O)O)c3cc(S(=O)(=O)O)cc(S(=O)(=O)O)c23)cc1NC(=O)c1cccc(NC(=O)Nc2cccc(C(=O)Nc3cc(C(=O)Nc4ccc(S(=O)(=O)O)c5cc(S(=O)(=O)O)cc(S(=O)(=O)O)c45)ccc3C)c2)c1`, the inhibition in experiment [4] is 98.4%.
Consider `ON=C(c1cccc(Oc2ccccc2)c1)N1CCc2ccccc2C1`, for which the inhibition is 47.2% in experiment [1] and 51.6% in experiment [4]. Further, the IC50 in experiment [2] came to 33.1 µM; in experiment [3], 41.1 µM.
As for `Cc1ccc(Oc2cccc(C(=O)N[C@@H](C)c3ccccc3)c2)nn1`, the inhibition in experiment [5] amounted to 42.5%; in experiment [6] it was 18.2%; in experiment [7], 31.4%. Moreover, the 50% inhibitory concentration (IC50) was greater than 1000 µM in experiment [2] and 328 µM in experiment [3].
Consider `O=C(c1ccc(Oc2ccccc2)cc1)N1CCc2ccccc2C1`, for which, in experiment [1], the inhibition amounted to 21.5%.
For `O=C(c1cccc(Oc2ccccc2)c1)N1CCc2ccccc2C1`, the inhibition stood at 56.5% in experiment [1] and 10.8% in experiment [4]. Moreover, the results for the half-inhibitory concentration (IC50) in experiment [2] and in experiment [3] were 147 µM and 159 µM, respectively.
Turning to `CC(=O)c1ccc(NC(=O)c2ccc(Oc3ccccc3)cc2)cc1`, in experiment [1], the inhibition turned out to be 36.1%.
